Bioassay records as filed in PubChem BioAssay.
In the library only some 3.3% were active in any assay of this set; here they are far more common.
SENP8 block-1: SENP8 (human) protease inhibition; Q96LD8; recombinant SENP8, Nedd8 substrate fluorescence; inhibition, % at 20 µM; hit rate 0.64% among 360,000; in the data active = inhibition mostly above about 40%, no sharp cut-off; inactive = mostly below about 27%
Target sequence (Q96LD8 whole entry, looked up): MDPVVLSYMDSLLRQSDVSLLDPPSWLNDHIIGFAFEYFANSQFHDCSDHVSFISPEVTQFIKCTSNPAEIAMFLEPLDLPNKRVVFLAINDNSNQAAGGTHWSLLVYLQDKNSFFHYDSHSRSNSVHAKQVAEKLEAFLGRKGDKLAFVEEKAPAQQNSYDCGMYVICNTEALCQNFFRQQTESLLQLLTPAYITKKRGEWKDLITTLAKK
SENP1 FRET inh: blocks the human SENP1 SUMO protease catalytic domain. Q9P0U3. recombinant SENP1 catalytic domain, CyPet-SUMO1-YPet FRET cleavage. inhibition, % at 10 µM. hit rate 0.21% among 360,000;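 active = inhibition at least 30% at 10 µM, raw YFP signal under a set limit, fluorescence ratio 0.5 to 1.5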;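 also: 0% = enzyme with DMSO and 100% = no enzyme wells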
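Controls: no-enzyme wells low, DMSO-plus-enzyme wells high control. Test system: human recombinant His6-tagged SENP1 catalytic domain enzyme. Reagent: SFCypet-SUMO1-SFYpet FRET protein substrate, 25 nM final. Doses: one dose per compound, 10 µM, 0.5% DMSO. Detection: FRET, CFP and YFP emission. Timing: 50 min reaction at room temperature.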
SENP7 inh: inhibitors of human SENP7 protease | hit rate 1.5% among 330,000 | Q9BQF6 | inhibition, % at 5 µM | recombinant SENP7, Z-RLRGG-aminoluciferin luminescence, 40 min;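 active = inhibition above about 50% at the single test dose, limit read from the data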;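 also: plate controls were DMSO with enzyme for no effect and no enzyme buffer wells for full effect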
SENP6 inh: blocks the human protease SENP6; Q9GZR1; Recombinant SENP6 catalytic domain, aminoluciferin luminescence; inhibition, % at 10 µM; hit rate 1.8% among 330,000; AID 2599;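 active = inhibition above about 50% at the single tested dose, limit read from the data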;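 also: plate controls were DMSO wells with enzyme for no effect and DMSO wells lacking enzyme for full effect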
Target sequence (Q9GZR1 628-1112 limits assumed): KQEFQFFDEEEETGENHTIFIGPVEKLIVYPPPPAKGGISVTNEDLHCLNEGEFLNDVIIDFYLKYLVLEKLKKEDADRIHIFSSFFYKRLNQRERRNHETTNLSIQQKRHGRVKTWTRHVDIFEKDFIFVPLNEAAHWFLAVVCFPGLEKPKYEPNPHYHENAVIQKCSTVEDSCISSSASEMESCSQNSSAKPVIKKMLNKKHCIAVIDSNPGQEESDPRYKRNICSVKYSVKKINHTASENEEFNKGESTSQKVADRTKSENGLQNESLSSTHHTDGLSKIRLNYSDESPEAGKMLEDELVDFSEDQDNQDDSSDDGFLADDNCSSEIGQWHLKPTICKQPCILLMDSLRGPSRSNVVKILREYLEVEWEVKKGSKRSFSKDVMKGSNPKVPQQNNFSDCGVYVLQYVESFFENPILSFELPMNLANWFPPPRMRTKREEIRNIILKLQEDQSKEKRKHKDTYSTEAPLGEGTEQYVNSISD
CendR NRP1 mod: NRP-1/CendR interaction modulation. FAM-RPARPAR peptide binding to NRP-1, fluorescence polarization. inhibition, % at 25 µM. hit rate 0.85% among 360,000. AID 602438;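 active = inhibition or corrected inhibition above about 18%, plus a signal ratio from 0.5 to 1.5, limit read from the data, passing the limit was not always enough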
SENP8 block-2: SENP8 protease inhibition; inhibition, % at 10 µM; Q96LD8; purified SENP8, Z-RLRGG-aminoluciferin cleavage, luminescence; hit rate 1.2% among 330,000; AID 2540; in the data active = inhibition above about 50%
SENP8 confirm: confirmation of human SENP8 protease inhibitors. shares compounds with SENP7 inh. Recombinant SENP8, Z-RLRGG-aminoluciferin luminescence, 60 min. inhibition, % at 12.5 µM. hit rate 40% among 6,200. AID 488912;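 active = mean inhibition across replicates above about 50%, limit read from the data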
SENP6 confirm: human SENP6 inhibition, confirmed; shares compounds with SENP7 inh; recombinant SENP6, Z-RLRGG-aminoluciferin luminescence; inhibition, % at 12.5 µM; hit rate 58% among 6,200
SENP7 confirm: confirmation of human SENP7 protease inhibitors; shares compounds with SENP7 inh; AID 488917; hit rate 69% among 6,200; inhibition, % at 12.5 µM; recombinant SENP7, Z-RLRGG-aminoluciferin luminescence, 40 min
Casp3 SENP sel: inhibits human caspase-3 in SENP selectivity test; shares compounds with SENP7 inh; purified caspase-3, Z-DEVD-aminoluciferin luminescence, 60 min; inhibition, % at 12.5 µM; hit rate 60% among 6,200;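 active = mean inhibition above about 50%, limit read from the data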;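 also: plate controls were enzyme with DMSO for no effect and wells without caspase-3 for full effect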
Luc interf: luminescence interference (SENP counter-screen) | shares compounds with SENP7 inh | Pre-incubated SENP8/Z-RLRGG-aminoluciferin, luciferase luminescence interference | inhibition, % at 12.5 µM | hit rate 39% among 6,200 | AID 488919;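 active = mean inhibition above about 50% when retested at one dose, limit read from the data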;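 also: plate controls were DMSO wells with completed reaction for no effect and substrate without enzyme for full effect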
Starred values were filed as active, the others as inactive; i = inactive; x = no result shown.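 The calls were made as follows, unless noted: active = mean inhibition above about 50% in the one-dose retest (limit read from the data); inactive = the rest.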

SMILES | SENP8 block-1 | SENP1 FRET inh | SENP7 inh | SENP6 inh | CendR NRP1 mod | SENP8 block-2 | SENP8 confirm | SENP6 confirm | SENP7 confirm | Casp3 SENP sel | Luc interf
Oc1cccc2ccc(/C=C/c3ccccc3Cl)nc12 | -36 | 2 | 84* | 99* | -13 | 88* | 83* | 90* | 67* | 86* | 33
COc1ccc(C(=O)Nc2nnc(C(F)(F)F)s2)cc1 | -32 | 2 | 19 | 61* | -4 | 16 | 33 | 31 | 64* | 64* | 27
COc1cccc(-c2nnc(-c3ccccc3[N+](=O)[O-])o2)c1 | 13 | 0 | 50* | 31 | 6 | 25 | 19 | 30 | 67* | 48 | 31
O=c1[nH][nH]c2c1C(C1CCCCC1)OC(C1CCCCC1)C2 (configuration not stated) | 6 | 2 | x | x | 8 | x | x | x | x | x | x
O=C(Nc1cccc2ccccc12)N1CC=CCC1 | -426 | -2 | 42 | 65* | 3 | 14 | -6 | -5 | -11 | 1 | 2
CC(NC(=O)c1ccc(Cl)c(S(=O)(=O)NC2CC2)c1)c1ccco1 (configuration not stated) | 9 | 0 | x | x | 0 | x | x | x | x | x | x
Brc1ccc(NCc2nnc3n2CCCCC3)cc1 | 8 | 3 | 99* | -10 | -2 | -2 | 9 | 10 | 7 | 2 | 5
O=C(O)c1cccc(Nc2ccc([N+](=O)[O-])cn2)c1 | 14 | -4 | 93* | 91* | 14 | 90* | 92* | 92* | 101* | 83* | 93*
CC1(C)Cc2c(sc(NC(=O)C(=O)N3CCCC3)c2C(=O)O)CO1 | 22 | 1 | 15 | 4 | 8 | -7 | x | x | x | x | x
CCOC1=C2[C@@H](CN(S(=O)(=O)c3ccccc3C)[C@H]2c2ccc(Cl)cc2)[C@H]2C(=O)NC(=O)[C@H]2C1 | 14 | 2 | x | x | 6 | x | x | x | x | x | x
CC1(C)C2CCC1(C)C(SC(=N)N)C2 (configuration not stated) | 14 | 1 | x | x | 14 | x | x | x | x | x | x
Cc1cc(C)c2c(N)c(C(=O)Nc3ncc(C)s3)sc2n1 | i | -20 | 26 | 87* | 2 | 72* | -25 | 86* | 99* | 92* | -2
CC1(C(=O)NS(=O)(=O)c2cccc(Cl)c2)CCN1C(=O)C/C=C/c1ccccc1 (configuration not stated) | 6 | -5 | x | x | 17 | x | x | x | x | x | x
Fc1cccc(NC(=S)N2CCc3ccccc32)c1 | 6 | 4 | 2 | 57* | 7 | 10 | 12 | 2 | 10 | 3 | 17
O=[N+]([O-])c1ccc(N=Nc2c(Cl)cc(O)cc2Cl)cc1 | 37 | 1 | x | x | 13 | x | x | x | x | x | x
COc1ccc(/C=C/C(=O)Nc2ccccc2C(=O)N2CCCC2)cc1 | -3 | 0 | -3 | 18 | 4 | 11 | x | x | x | x | x
Nc1nccc(/C=C/c2c(F)cccc2Cl)n1 | -241 | -107 | 2 | -23 | 9 | 1 | x | x | x | x | x
Cc1ccc(S(=O)(=O)/N=C2\C=C(Nc3cccc(C(=O)O)c3)C(=O)c3ccccc32)c(C)c1 | 81* | -1 | 55* | 95* | 38* | 94* | 60* | 97* | 48 | 19 | 0
CCN(CC)C(=O)C1=C(C)N(Cc2ccc(C(C)(C)C)cc2)C(=O)C(CC(=O)NC(c2ccccc2)c2ccccc2)C1 (configuration not stated) | 12 | -1 | x | x | -4 | x | x | x | x | x | x
CC(CN1CCCCC1)OC(=O)c1ccc2c(c1)OCCO2 (configuration not stated) | 3 | 2 | 8 | -2 | -3 | -4 | x | x | x | x | x
COc1ccccc1S(=O)(=O)N(C)C[C@@H]1OCc2cnnn2CCCC(=O)N([C@H](C)CO)C[C@@H]1C | 11 | -2 | x | x | 5 | x | x | x | x | x | x
CN(C)CCN(C(=O)c1ccc2ccccc2c1)c1nc2cc3c(cc2s1)OCO3 | 15 | 0 | x | x | 4 | x | x | x | x | x | x
O=C1C=C(Nc2ccccc2)C(=O)c2ccccc21 | 25 | 4 | 82* | 90* | 0 | 80* | 26 | 29 | 47 | 47 | 14
Cn1c(=NC(=O)CS(=O)(=O)c2ccccc2)sc2ccccc21 | -2 | 0 | -3 | -7 | -10 | 6 | x | x | x | x | x
O=C(Nc1cccc(C(=O)O)c1)Nc1ccc2c(c1)OCO2 | 4 | 0 | 100* | 96* | -3 | 92* | 97* | 97* | 101* | 93* | 96*
SMILES | SENP8 block-1 | SENP1 FRET inh | SENP7 inh | SENP6 inh | CendR NRP1 mod | SENP8 block-2 | SENP8 confirm | SENP6 confirm | SENP7 confirm | Casp3 SENP sel | Luc interf
Cc1c(C(=O)N2CCOCC2)[nH]c2c1C(=O)CC(c1ccc(Cl)cc1)C2 (configuration not stated) | 22 | 0 | 2 | 0 | 0 | 3 | x | x | x | x | x
CC1CCN(CCCNC(=O)C2CCN(S(=O)(=O)N3CCCCC3)CC2)CC1 | 8 | 2 | -3 | -16 | 14 | -5 | x | x | x | x | x
Cc1ccc(CNc2ccc3c(c2)ncn3C(C)C)cc1 | -203 | 0 | -5 | 3 | 3 | -10 | x | x | x | x | x
CC1(C(=O)NS(=O)(=O)c2ccccc2Cl)CCN1C(=O)C/C=C/c1ccccc1 (configuration not stated) | 10 | -2 | x | x | -16 | x | x | x | x | x | x
COC(=O)CCC(C(=O)CN1C(=O)c2ccccc2C1=O)N1C(=O)c2ccccc2C1=O (configuration not stated) | -2 | 1 | x | x | 14 | x | x | x | x | x | x
O=C(Nc1ccc(F)cc1)c1cc2ccccc2o1 | 19 | 3 | 86* | 86* | -2 | 76* | 80* | 82* | 97* | 86* | 64*
Cc1nn(Cc2ccccc2Cl)c(C)c1C(=O)NCCN1C(=O)S/C(=C\c2ccccc2)C1=O | 7 | 1 | 66* | -9 | -4 | -2 | -11 | -4 | -2 | -2 | -8
Cc1ccc(C2=C/C(=C/c3cccs3)C(=O)O2)cc1 | 10 | -41 | 71* | 74* | -36 | 34 | -10 | -2 | 5 | 19 | 4
Cc1cc(C(=O)O/N=C(\N)c2ccncc2)ccc1[N+](=O)[O-] | 23 | 1 | 57* | 37 | -8 | 18 | 8 | 6 | 38 | 43 | 26
CN(C)c1ccc(/C=N/Nc2cccc(C(=O)O)c2)cc1 | -52 | -15 | 5 | 99* | 4 | 96* | 98* | 102* | 104* | 100* | 100*
CN(CCOc1ccccc1)C(=O)c1ccc2c(c1)OCO2 | 6 | 0 | 2 | 9 | -3 | 15 | x | x | x | x | x
[O-][n+]1cccc2c(Br)cc(Br)c(O)c21 | -93 | -20 | 7 | 81* | 13 | 18 | -1 | 9 | -5 | 7 | 2
CCOC(=O)C1=C[C@@H](c2ccccc2)N(S(=O)(=O)c2ccc(C)cc2)[C@H]1c1ccc(OC)cc1 | 6 | -1 | x | x | 13 | x | x | x | x | x | x
